Assay results reported in ChEMBL document CHEMBL1158076, “Bioactive guaianolides from siyekucai (Ixeris chinensis)” (J Nat Prod, 2006).
Structures can show the parent of a compound that is named as a salt. Active and inactive are the calls of the source. No cut-off for these calls is given here.

Columns and labels:
[1] = test system: A549; test: Inhibition of ICAM1 induction in human A549 cells at <100 uM pretreated for 1 hr in presence of TNFalpha for 6 hrs; assay type: functional, cell-based
[2] = test system: A549; test: Inhibition of ICAM1 induction in human A549 cells pretreated for 1 hr in presence of TNFalpha for 6 hrs; assay type: functional, cell-based
[3] = test system: A549; test: Inhibition of ICAM1 induction in human A549 cells <100 uM pretreated for 1 hr at in presence of IL1alpha for 6 hrs; assay type: functional, cell-based
[4] = test system: A549; test: Cytotoxicity against human A549 cells after 24 hrs by MTT method; assay type: cell-based; details: A549, 24 h
Procedure, shortened: (§1)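 A549 cells were exposed to serial dilutions for 24 h and viability was read by MTT, in triplicate cultures. Viability (%) = (experimental − background absorbance)/(control − background absorbance) × 100, and IC50 was derived from it.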

[5] = test system: WI-38; test: Cytotoxicity against human WI38 cells; assay type: functional, cell-based
[6] = test system: WI-38 VA13; test: Cytotoxicity against human VA13 cells; assay type: functional, cell-based
[7] = Cytotoxicity against human Hep G2 cells; assay type: functional, cell-based; details: HepG2
[8] = test system: A549; test: Inhibition of ICAM1 induction in human A549 cells pretreated for 1 hr in presence of IL1alpha for 6 hrs; assay type: functional, cell-based
[9] = test system: A549; test: Cytotoxicity against human A549 cells at <100 uM after 24 hrs by MTT method; assay type: cell-based; details: a549, 24 h; procedure, shortened: as §1
[10] = test system: A549; test: Inhibition of ICAM1 induction in human A549 cells in presence of IL1alpha; assay type: functional, cell-based

With CC1=C2[C@H]3OC(=O)[C@@H](C)[C@@H]3CC[C@@](C)(O)[C@@H]2CC1=O the Activity [1] was “inactive”, the IC50 [2] was greater than 100 µM and the Activity [3] was “inactive”. For the same compound, the IC50 [4] was greater than 100 µM, the IC50 [5] was 25 µM and the IC50 [6] was 130 µM. For the same compound, the IC50 [7] was 230 µM, the IC50 [8] was greater than 100 µM and the Activity [9] was “Non-toxic”.
With C=C1C(=O)O[C@@H]2[C@H]3C(CO)=CC(=O)C3=C(C)CC[C@@H]12 the IC50 [2] was 20.1 µM, the IC50 [4] was greater than 100 µM and the IC50 [5] was 2.7 µM. The IC50 [6] was 8.5 µM, the IC50 [7] was 25 µM and the IC50 [8] was 16.1 µM.
With C=C1C(=O)C[C@@H]2[C@H]1[C@H]1OC(=O)C(=C)[C@@H]1CC[C@@]2(C)O the IC50 [2] was 11.4 µM, the IC50 [4] was 64.9 µM and the IC50 [8] was 10.9 µM.
Work on CC(=O)O[C@H]1C(=O)[C@@]2(C)[C@H]([C@H](OC(=O)c3ccccc3)[C@]3(O)C[C@H](OC(=O)[C@H](O)[C@@H](NC(=O)c4ccccc4)c4ccccc4)C(C)=C1C3(C)C)[C@]1(OC(C)=O)CO[C@@H]1C[C@@H]2O [PACLITAXEL] yielded an IC50 [5] of 0.04 µM.
Work on C=C1C(=O)O[C@@H]2[C@H]3[C@H](C)C(=O)C[C@H]3[C@](C)(O)CC[C@@H]12 yielded an IC50 [2] of 16.8 µM, an IC50 [4] greater than 100 µM and an IC50 [5] of 25 µM. For the same compound, the IC50 [6] was 27 µM, the IC50 [7] was 22 µM and the IC50 [8] was 16.4 µM.
In the case of C[C@@H]1C(=O)O[C@H]2[C@H]1CC[C@@](C)(O)[C@@H]1CC(=O)[C@@H](C)[C@H]21, the IC50 [5] is reported as 32 µM, the IC50 [6] is reported as 160 µM and the IC50 [7] is reported as 230 µM.
Compound COc1cccc2c1C(=O)c1c(O)c3c(c(O)c1C2=O)C[C@@](O)(C(=O)CO)C[C@@H]3O[C@H]1C[C@H](N)[C@H](O)[C@H](C)O1 [DOXORUBICIN HYDROCHLORIDE] has an IC50 [5] of 0.7 µM and an IC50 [6] of 0.4 µM.
In the case of C=C1C(=O)O[C@@H]2[C@H]3C(=C)[C@@H](O[C@@H]4O[C@H](COC(=O)Cc5ccc(O)cc5)[C@@H](O)[C@H](O)[C@H]4O)C[C@H]3C(=C)C[C@@H](OC(=O)Cc3ccc(O)cc3)[C@@H]12 [IXEROCHINOSIDE], the Activity [1] is reported as “inactive”, the IC50 [2] is reported as greater than 100 µM and the Activity [3] is reported as “inactive”. The IC50 [4] was greater than 100 µM, the IC50 [8] was greater than 100 µM and the Activity [9] was “Non-toxic”.
C=C1C(=O)O[C@@H]2C3=C(C)C(=O)C[C@H]3[C@](C)(O)CC[C@@H]12 gave an IC50 [10] of 20.9 µM, an IC50 [4] greater than 100 µM and an IC50 [5] of 24 µM. It also gave an IC50 [6] of 22 µM and an IC50 [7] of 23 µM.
With C=C1[C@@H]2[C@H]3OC(=O)C(=C)[C@@H]3CC[C@@](C)(O)[C@@H]2C[C@@H]1O[C@@H]1O[C@H](COC(=O)Cc2ccc(O)cc2)[C@@H](O)[C@H](O)[C@H]1OC(=O)Cc1ccc(O)cc1 [CHINENSIOLIDE E] the Activity [1] was “inactive”, the IC50 [2] was greater than 100 µM and the Activity [3] was “inactive”. For the same compound, the IC50 [4] was greater than 100 µM, the IC50 [5] was 23 µM and the IC50 [6] was 0.72 µM. For the same compound, the IC50 [7] was 140 µM, the IC50 [8] was greater than 100 µM and the Activity [9] was “Non-toxic”.
